Measurements published in ChEMBL document CHEMBL1147722, “Discovery of proline sulfonamides as potent and selective hepatitis C virus NS5b polymerase inhibitors. Evidence for a new NS5b polymerase binding site” (J Med Chem, 2006).

Experiments:
[1] = target: RNA-directed RNA polymerase (Hepacivirus hominis, UniProt O39930); assay: Inhibition of HCV NS5B RNA dependent RNA polymerase
NS3 = NS3 (Hepatitis C virus, UniProt A3EZJ3); assay: Inhibition of HCV helicase; design: species or system Hepacivirus hominis
Chain of NS3 (A3EZJ3 whole entry): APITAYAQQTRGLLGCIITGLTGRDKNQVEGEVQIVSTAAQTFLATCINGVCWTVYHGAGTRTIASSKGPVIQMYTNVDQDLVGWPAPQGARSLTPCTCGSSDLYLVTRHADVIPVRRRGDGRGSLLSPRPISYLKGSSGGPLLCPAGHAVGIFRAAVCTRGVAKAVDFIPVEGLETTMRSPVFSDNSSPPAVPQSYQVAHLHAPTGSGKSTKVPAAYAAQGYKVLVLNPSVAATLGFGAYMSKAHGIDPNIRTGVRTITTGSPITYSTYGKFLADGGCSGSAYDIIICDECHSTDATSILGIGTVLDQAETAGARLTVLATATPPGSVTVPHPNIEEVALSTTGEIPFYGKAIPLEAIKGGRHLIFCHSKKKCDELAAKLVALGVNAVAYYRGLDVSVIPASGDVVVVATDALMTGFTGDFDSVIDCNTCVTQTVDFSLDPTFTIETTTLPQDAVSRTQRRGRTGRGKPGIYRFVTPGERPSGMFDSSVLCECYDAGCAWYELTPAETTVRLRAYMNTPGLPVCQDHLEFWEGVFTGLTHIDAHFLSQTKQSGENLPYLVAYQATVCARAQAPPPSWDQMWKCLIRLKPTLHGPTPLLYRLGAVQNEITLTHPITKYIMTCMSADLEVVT

[2] = target: Human immunodeficiency virus type 1 reverse transcriptase (Human immunodeficiency virus 1, UniProt Q72547); assay: Inhibition of HIV reverse transcriptase
DNA polymerase beta = DNA polymerase beta (Homo sapiens, UniProt P06746); assay: Inhibition of human polymerase beta
[3] = Permeability from apical to basolateral side of the Caco-2 cell; format: ADME, cell-based; details: human, read-out: permeability
Vero = assay: Cytotoxicity against Vero cell line; format: functional, cell-based; details: Chlorocebus sabaeus
Outline: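 Cytotoxicity read by MTS assay on actively growing cells: Vero cells for line 1, clone A cells for line 2. IC50 was determined in each assay.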

[4] = Permeability at pH 7.4 by PAMPA assay; format: ADME; details: read-out: permeability

Chain of RNA-directed RNA polymerase (O39930 whole entry): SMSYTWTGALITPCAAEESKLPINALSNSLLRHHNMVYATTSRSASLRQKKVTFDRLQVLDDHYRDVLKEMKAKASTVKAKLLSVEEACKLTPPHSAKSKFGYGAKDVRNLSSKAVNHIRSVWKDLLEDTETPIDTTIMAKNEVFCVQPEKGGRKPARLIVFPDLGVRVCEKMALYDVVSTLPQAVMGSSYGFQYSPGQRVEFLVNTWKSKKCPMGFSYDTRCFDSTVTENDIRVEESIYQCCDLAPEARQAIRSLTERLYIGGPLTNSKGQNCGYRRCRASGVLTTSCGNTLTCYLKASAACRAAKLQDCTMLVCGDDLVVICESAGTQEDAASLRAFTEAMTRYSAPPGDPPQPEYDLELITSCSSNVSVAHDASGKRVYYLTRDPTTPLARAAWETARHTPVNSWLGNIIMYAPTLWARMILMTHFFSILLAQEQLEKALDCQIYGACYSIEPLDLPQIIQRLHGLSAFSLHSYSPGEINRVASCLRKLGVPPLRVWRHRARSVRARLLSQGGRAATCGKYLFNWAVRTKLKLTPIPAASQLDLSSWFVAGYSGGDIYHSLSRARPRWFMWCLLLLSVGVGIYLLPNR

| Structure (SMILES) | IC50 [1] [µM] | also measured |
| --- | --- | --- |
| O=C(O)[C@@H]1CCCN1S(=O)(=O)c1cc(Cl)cc(Cl)c1 | > 20 | – |
| O=C(O)[C@@H]1CCCN1S(=O)(=O)c1cc(F)cc(Cl)c1O | 2.1 | – |
| O=C(O)[C@@H]1CCCN1S(=O)(=O)c1cc(Cl)cc(Cl)c1O | 0.77 | – |
| Cc1cc(NC(=O)c2ccccc2)c(S(=O)(=O)N2CCC[C@H]2C(=O)O)cc1Cl | > 20 | – |
| Nc1ccccc1S(=O)(=O)N1CCC[C@H]1C(=O)O | > 20 | – |
| Cc1cc(N)c(S(=O)(=O)N2CCC[C@H]2C(=O)O)cc1Cl | 5.95 | – |
| O=C(O)[C@@H]1CCCCN1S(=O)(=O)c1cc(Cl)cc(Cl)c1O | 2 | – |
| O=C(O)[C@H]1CCCCN1S(=O)(=O)c1cc(Cl)cc(Cl)c1O | 7.1 | – |
| Cc1cc(S(=O)(=O)N2CCC[C@H]2C(=O)O)c(N)cc1Cl | – | IC50 (NS3): > 75 µM; IC50 [2]: > 100 µM; IC50 (DNA polymerase beta): > 100 µM |
| O=C(O)[C@@H]1CCCN1S(=O)(=O)c1cc(Cl)cc(Br)c1O | 0.26 | – |
| O=C(O)[C@@H]1CCCN1S(=O)(=O)c1cc(Cl)c(Cl)c(Cl)c1O | 0.08 | Papp A→B [3]: 0.4 ×10⁻⁶ cm/s; IC50 (Vero): > 100 µM; Papp [4]: 0.02 ×10⁻⁶ cm/s |
| O=S(=O)(c1cc(Cl)cc(Cl)c1O)N1CCC[C@H]1c1nn[nH]n1 | 0.56 | – |
| CC(=O)Nc1cc(C)c(Cl)cc1S(=O)(=O)N1CCC[C@H]1C(=O)O | > 20 | – |
| COC(=O)[C@@H]1CCCN1S(=O)(=O)c1cc(Cl)cc(Cl)c1O | > 20 | – |
| O=S(=O)(c1cc(Cl)cc(Cl)c1O)N1CCCC1 | 4.8 | – |
| O=C(O)[C@H]1CCCN1S(=O)(=O)c1cc(Cl)cc(Cl)c1O | 7.9 | – |
| N#C[C@@H]1CCCN1S(=O)(=O)c1cc(Cl)cc(Cl)c1O | 1.4 | – |
| O=C(O)C1CSCN1S(=O)(=O)c1cc(Cl)cc(Cl)c1O (single isomer, unassigned; 33) | 0.24 | – |
| O=C(O)C1CSCN1S(=O)(=O)c1cc(Cl)cc(Cl)c1O (single isomer, unassigned; 34) | 1.7 | – |
